Screening data from PubChem.
HSF-1 act = HSF-1 activators, primary screen, NIH3T3-HGL cells, MG132 stress, luminescence, single point | 300,000 tested, 1.7% active | AID 504408, 2011 | NIH3T3-HGL HSF-1 luciferase reporter, 8 h; 100% = twice DMSO control signal | activation, % at 9 µM;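 active = mean replicate activation of at least 50% with a set share of replicates each reaching 50%; inconclusive = only one of those two conditions met; inactive = mean below 50% and too few replicates reaching it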;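 also: 0% = median of the neutral control wells and 100% = twice that signal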
T cruzi inh = inhibitors of intracellular T. cruzi growth, primary screen, luminescence, NIH3T3 host cells. T. cruzi beta-gal in NIH3T3, 90 h. inhibition, % (test concentration not listed). 300,000 tested, 1.4% active;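 active = mean inhibition across valid replicates above about 55%, limit read from the data; inconclusive = mean below that limit but half or more replicates reach it; inactive = mean below it, under half of replicates reach it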;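 also: signal also drops with host cell toxicity which is not excluded here; 0% = plate median of DMSO wells and 100% = zero luminescence signal; higher percent means less beta-gal luminescence so fewer parasites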
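Material: NIH/3T3 host cells with β-galactosidase reporter T. cruzi; Input: 5,000 host fibroblasts per well; Medium: DMEM, 2% fetal bovine serum; Compound: 50 nL DMSO compound solution per well; Schedule: 3 h host attachment, then at least 90 h co-culture; Detection: luminescent β-galactosidase signal after 60 min lysis.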
Hsp70 activator = Hsp70 transcriptional activators, primary screen, cell-based, HeLa, Hsp70 promoter luciferase, luminescence, 10 µM. HeLa Hsp70 promoter luciferase reporter; scaled: vehicle 0, proteasome-inhibitor control 100%. activation, % at 10 µM. 200,000 tested, 0.04% active. AID 1203, 2008;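 active = activation above the mean across all tested compounds plus 3 SD, cutoff set per campaign, cut at about 5.5% in these data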;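 also: 100% = MG132 at 30 µM as the positive control and 0% = DMSO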
Lmaj promast = Leishmania major promastigote growth inhibition, primary screen; Leishmania major promastigotes, resazurin fluorescence viability; 200,000 tested, 9% active; inhibition, % at 10 µM; AID 1063, 2008; in the data active = inhibition above about 50%;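 also: promastigotes grown with compound for 44 hours at 28 °C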
HSF1 inh = HSF1 inhibitors in luciferase reporter cells, primary screen, cell-based, NIH3T3, luminescence; NIH3T3-HGL HSE-luciferase, MG132-induced, luminescence 8 h; stronger effect = lower value; activity change, negative = inhibition, % at 7.5 µM (by protocol); 300,000 tested, 0.77% active; AID 2098, 2009;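 active = more than half of replicate wells show activity change below -50%, luminescence cut by over half; inconclusive = some wells, but at most half, below -50%; inactive = no replicate well below -50%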;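 also: luciferase reports HSF-1 transcriptional activity via heat shock element; 0% = median of DMSO wells and -100% = zero luminescence signal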
An asterisk follows results filed as active; ? = inconclusive; nt = no result given. This is one part of a sample in which hits are shown more often than they occur.

SMILES | HSF-1 act | T cruzi inh | Hsp70 activator | Lmaj promast | HSF1 inh
CCCn1c2c(c(O)c(C(=O)NC)c1=O)CCCC2 | -8.9 | -1.5 | 0.2 | -5.4 | -13.3
Nn1c(SC/C=C/c2ccccc2)nnc1-c1ccncc1 | 37.4 | 9.7 | -0.2 | 1.7 | 25.1
FC(F)(F)c1ccccc1C1C2=C(Nc3ncnn31)c1ccccc1CCC2 (configuration not stated) | nt | nt | -0.2 | 95.9* | nt
CC1(C)CC(=O)/C(=C\c2cccc([N+](=O)[O-])c2)C(C)(C)N1 | 75.8* | 5.1 | -0.5 | 99.6* | 52.2
OCCN1CCN(CCOc2cccc(Cl)c2)CC1 | -16.0 | 66.0* | 0.2 | 90.0* | -3.4
Cc1nc2c(-c3ccc(F)cc3)c(C)nn2c(C)c1CCC(=O)Nc1ccccc1 | nt | 49.7 | nt | nt | nt
CCOC(=O)C1(Cc2ccccc2)CCN(CC2CC=CCC2)CC1 (configuration not stated) | nt | 12.4 | 0.3 | 79.7* | nt
COCCCNCCOCCOc1ccc(Cl)cc1C(C)(C)C | -10.5 | 40.8 | -0.3 | 100.1* | -0.8
CCOC(=O)C1=C(Nc2ccccc2)CC(C)(O)C(C(=O)OCC)C1c1ccccc1 (configuration not stated) | 8.7 | 75.8* | -0.3 | -1.0 | -3.1
CCc1cc2c(NCCC(=O)O)nc(C)nc2s1 | -69.8 | -6.8 | 0.7 | -4.2 | -59.9*
Cc1ccc(S(=O)(=O)NCCC(=O)N2CCN(S(=O)(=O)c3ccccc3)CC2)cc1C | -65.1 | 1.8 | nt | nt | -55.5*
CC(=O)Nc1ccc(S(=O)(=O)N(CCCN2CCOCC2)Cc2cccs2)cc1 | 8.3 | 0.2 | -0.3 | 12.9 | -8.0
O=C(c1ccccc1F)N1CCN(C2CCC(c3ccccc3)CC2)CC1 (configuration not stated) | 4.8 | 31.0 | -0.3 | 97.1* | -5.2
CC1CN(CCOc2ccc(Cl)c(Cl)c2)CC(C)O1 (configuration not stated) | -17.2 | 28.2 | nt | nt | 4.5
CC1CCCCN1CCNC(=O)c1ccc2c(=O)n(CCc3ccccc3)c(=O)[nH]c2c1 (configuration not stated) | -1.4 | -4.8 | -0.2 | 62.9* | 12.0
COc1ccc(OC)c(-c2cc(C(=O)Nc3cccc(Cl)c3)no2)c1 | -6.5 | 55.2* | -0.1 | 32.3 | 0.0
Nc1nc(CSC(=S)N2CCCCC2)nc(Nc2ccccc2)n1 | -85.1 | 9.2 | -0.1 | 10.5 | -81.0*
CC(=O)Nc1cccc(C(=O)/C=C/c2ccc(Br)cc2)c1 | 15.0 | 0.1 | 0.4 | 100.3* | -7.7
CSCC(C)N1CCC(CO)(CCc2ccccc2)CC1 (configuration not stated) | -12.6 | 13.5 | 0.7 | 82.2* | -6.2
CCOc1ccccc1OCCOCCN1CCN(Cc2ccccc2)CC1 | 16.4 | 61.4* | -0.1 | 15.4 | -0.1
COc1ccc(N2CCN(C(=O)CCNC(=O)Cn3ccc4ccccc4c3=O)CC2)cc1 | 0.7 | -5.3 | -0.1 | -2.2 | 1.4
Cc1cccc(OCc2ccc(C(=O)N3CCOCC3)o2)c1 | 17.4 | -2.8 | nt | nt | 9.3
CN(c1cccc(NC(=O)Nc2cccc(Cl)c2)c1)S(C)(=O)=O | 66.4* | 7.8 | 0.1 | 6.6 | 35.8
CCOC(=O)N1CCN(CCC(=O)Nc2ccc(Br)c(C)c2)CC1 | -7.0 | 24.3 | -0.3 | 85.4* | -1.7
Cc1ccccc1N=C1NC(=O)/C(=C/c2cccn2C)S1 | 12.7 | 13.2 | nt | nt | 8.1
SMILES | HSF-1 act | T cruzi inh | Hsp70 activator | Lmaj promast | HSF1 inh
COc1ccc(C(=O)CCC(=O)N2CCN(c3ccc([N+](=O)[O-])cc3)CC2)cc1 | 3.5 | -5.0 | nt | nt | 0.9
CCOc1ccc(N2CC(C(=O)N3CCc4ccccc43)CC2=O)cc1 (configuration not stated) | 51.8* | 0.7 | nt | nt | 6.9
COc1cccc(/C=C/C(=O)N2CCN(S(=O)(=O)c3ccccc3)CC2)c1OC | -3.7 | -10.9 | nt | nt | -5.2
CN1CCN(C(CC(=O)Nc2cccc(O)c2)C(=O)O)CC1 (configuration not stated) | 12.4 | -2.3 | 0.1 | -2.7 | 1.0
CCOC(=O)c1c(NC(=O)CN2C(=O)C(=O)N(CC(C)C)C2=O)sc(C)c1CC | 3.2 | 2.9 | nt | nt | 1.5
CCNC(=S)N1CCN(S(=O)(=O)c2cccc(C(F)(F)F)c2)CC1 | 72.2* | 0.7 | -0.4 | -3.2 | 29.7
CCOC(=O)CNC(=S)n1ncnc1N | 0.4 | -28.5 | -0.2 | 10.8 | 2.6
O=C(CC1CC2CCC1C2)Nc1nc(-c2ccccn2)cs1 (configuration not stated) | 12.8 | 62.0* | -0.1 | 100.0* | 9.1
Cc1ccc(NC(=O)Cn2ccc([N+](=O)[O-])n2)cc1C | -14.4 | 2.5 | -0.3 | -2.5 | -6.2
COC(=O)CNC(=O)c1cccc(-c2ccc(OC)cc2)c1 | -10.3 | -4.6 | -0.1 | -3.0 | -5.1
Cc1cc(=O)n2[nH]c(-c3ccccc3)cc2n1 | 7.7 | -11.4 | 0.0 | 0.3 | 8.6
COc1ccc(CN2CCN(C3CCC3)CC2CCO)c(F)c1 (configuration not stated) | -11.3 | 2.3 | nt | nt | -6.0
O=[N+]([O-])c1ccc(Sc2nc3ccccc3o2)c([N+](=O)[O-])c1 | 230.3* | 54.7* | -0.1 | 19.3 | 193.9
COc1cc(OC)c(C2C3=C(CCCC3=O)Nc3nc4ccccc4n32)cc1OC (configuration not stated) | 1.5 | 22.2 | 0.3 | 99.4* | -1.1
CCc1cc2c(SCC(=O)O)ncnc2s1 | -8.8 | -10.2 | -0.3 | -6.8 | -8.7
CCN(CC)C(=O)c1ccc(COc2ccccc2Cl)cc1 | -9.2 | 6.5 | -0.1 | 63.1* | 11.3
O=C1c2ccccc2NC(c2ccc(Br)s2)N1O (configuration not stated) | 34.3 | -9.9 | nt | nt | -2.8
Cc1cccc(CN(C)CCc2ccccn2)c1 | -2.2 | 61.3* | 0.3 | -4.9 | 9.0
Cc1c(C)n(CCCN(C)C)c2ncnc(Nc3ccc(F)cc3)c12 | 14.0 | 61.0* | nt | nt | -10.4
CC1CCN(CCCCOc2ccccc2F)CC1 | -17.4 | -18.9 | nt | nt | -5.6
COc1ccc(C(=O)NNC(=S)NC(=O)c2cccnc2)cc1 | -17.3 | -10.4 | -0.1 | 11.5 | -0.6
CN1CCN(C(=O)c2cc3nc(-c4ccc(F)cc4)cc(C(F)(F)F)n3n2)CC1 | -14.9 | 2.7 | -0.2 | 3.8 | 0.7
COc1cccc2cc(-c3nnc(-c4ccccc4)o3)c(=O)oc12 | -53.9 | -4.3 | 0.2 | -4.0 | -57.4*
CN(CCOc1ccccc1)CCOc1ccccc1 | -9.8 | 17.5 | nt | nt | -3.0
O=C(c1ccccc1)[C@@H]1[C@@H](C(=O)c2ccc(F)cc2)[C@@]2(C(=O)Nc3ccccc32)[C@H]2c3ccccc3C=CN12 | -52.3 | 11.6 | -0.3 | 74.2* | -38.5
CCOc1ccc(Br)cc1CNc1ccc2c(c1)OCCO2 | -62.5 | 32.8 | -0.2 | 12.2 | -56.4*
CC(C)NCCCCOc1cccc(Br)c1 | 3.2 | 10.5 | -0.2 | 99.4* | 4.1
CCN(CC)S(=O)(=O)c1cc(C(=O)OCC(=O)NC2CCCc3ccccc32)ccc1C (configuration not stated) | 28.3 | -12.6 | -0.5 | 51.5* | 5.5
O=[N+]([O-])c1ccc(N/N=C2/CCCCC2c2ccccn2)cc1 (configuration not stated) | 9.3 | 21.5 | -0.2 | 97.6* | 5.5
